# Reference: ChEMBL document CHEMBL1134406, “Azepanone-based inhibitors of human and rat cathepsin K” (J Med Chem, 2001)
# How the values were obtained:
# [1] = Bioavailability in rat (Sprague-Dawley) (male); type: ADME, organism-based; conditions: in vivo
# In short: (§1)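 Crossover in rats over 2 study days, 2 days apart: 30-min IV infusion on day 1, oral bolus gavage in the same animals on day 2. Blood taken from lateral tail vein, plasma by centrifugation, drug quantified by LC/MS/MS (LLOQ 5–10 ng/mL). PK parameters from plasma concentration–time data by standard analysis.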
# [2] = plasma clearance in male Sprague-Dawley rat; type: ADME, organism-based; in short: as §1
# [3] = volume distribution in male Sprague-Dawley rat; type: ADME, organism-based; conditions: in vivo, read-out: Vdss; in short: as §1
# [4] = half life period in male Sprague-Dawley rat; type: ADME, organism-based; conditions: in vivo; in short: as §1
# Procathepsin L = Procathepsin L (Homo sapiens, UniProt P07711); assay: Inhibitory activity against Human cathepsin L
# Cathepsin S = Cathepsin S (Homo sapiens, UniProt P25774); assay: Inhibitory activity against Human cathepsin S
# Cathepsin K [5] = target: T1, Cathepsin K (Homo sapiens, UniProt P43235); assay: Inhibition of Human cathepsin K
# T1 sequence (P43235 whole entry): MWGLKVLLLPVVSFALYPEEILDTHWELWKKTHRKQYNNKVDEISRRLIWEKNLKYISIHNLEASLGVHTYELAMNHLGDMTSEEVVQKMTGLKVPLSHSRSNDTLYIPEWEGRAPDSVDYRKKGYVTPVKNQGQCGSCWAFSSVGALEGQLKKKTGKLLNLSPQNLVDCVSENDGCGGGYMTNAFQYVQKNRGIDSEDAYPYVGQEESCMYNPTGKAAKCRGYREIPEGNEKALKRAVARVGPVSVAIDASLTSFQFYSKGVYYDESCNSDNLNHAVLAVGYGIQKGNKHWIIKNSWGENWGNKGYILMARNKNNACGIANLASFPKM
# Cathepsin B = Cathepsin B (Homo sapiens, UniProt P07858); assay: Inhibitory activity against Human cathepsin B
# [6] = Volume of distribution in male Sprague-Dawley rat; type: ADME, organism-based; conditions: in vivo, read-out: Vdss; in short: as §1
# Cathepsin K [7] = target: T1, Cathepsin K; assay: In vitro IC50 value was measured using in situ cytochem assay.
# Cathepsin K [8] = target: T2, Cathepsin K (Rattus norvegicus, UniProt O35186); assay: Inhibitory activity against Rat cathepsin K
# T2 sequence (O35186 whole entry): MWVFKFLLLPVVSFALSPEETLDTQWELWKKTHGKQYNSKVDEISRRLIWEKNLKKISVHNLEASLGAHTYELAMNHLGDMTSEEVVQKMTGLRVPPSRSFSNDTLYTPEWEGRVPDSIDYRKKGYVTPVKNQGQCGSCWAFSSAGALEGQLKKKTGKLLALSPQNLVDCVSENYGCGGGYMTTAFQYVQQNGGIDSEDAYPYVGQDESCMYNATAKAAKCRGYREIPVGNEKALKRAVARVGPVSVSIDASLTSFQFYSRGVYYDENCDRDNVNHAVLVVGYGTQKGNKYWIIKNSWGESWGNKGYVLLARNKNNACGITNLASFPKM
# Chain of Cathepsin S (P25774 whole entry): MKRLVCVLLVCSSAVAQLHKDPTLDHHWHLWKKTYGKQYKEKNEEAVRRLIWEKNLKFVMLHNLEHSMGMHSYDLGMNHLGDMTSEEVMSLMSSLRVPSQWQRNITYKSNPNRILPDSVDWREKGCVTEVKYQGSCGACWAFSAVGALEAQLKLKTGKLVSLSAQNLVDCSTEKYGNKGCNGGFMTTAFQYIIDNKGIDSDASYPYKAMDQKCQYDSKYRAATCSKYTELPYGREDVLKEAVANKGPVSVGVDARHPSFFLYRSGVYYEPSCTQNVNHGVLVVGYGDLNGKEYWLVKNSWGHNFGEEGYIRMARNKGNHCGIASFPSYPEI
# Chain of Procathepsin L (P07711 whole entry): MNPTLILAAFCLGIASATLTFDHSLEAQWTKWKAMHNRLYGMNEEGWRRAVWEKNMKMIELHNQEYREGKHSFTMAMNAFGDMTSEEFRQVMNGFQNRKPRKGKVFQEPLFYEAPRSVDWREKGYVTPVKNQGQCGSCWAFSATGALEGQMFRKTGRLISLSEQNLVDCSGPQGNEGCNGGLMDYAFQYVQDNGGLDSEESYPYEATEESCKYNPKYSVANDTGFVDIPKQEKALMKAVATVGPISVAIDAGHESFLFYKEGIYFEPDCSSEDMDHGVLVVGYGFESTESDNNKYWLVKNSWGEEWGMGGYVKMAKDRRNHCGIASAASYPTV
Compound,bioavailability [1] [%],clearance [2] [mL/min/kg],half-life [4] [min],Ki (Cathepsin S) [nM],Ki (Cathepsin K [5]) [nM],Ki (Cathepsin B) [nM],also measured
CC(C)C[C@H](NC(=O)c1cc2ccccc2o1)C(=O)N[C@@H]1CCCN(S(=O)(=O)c2ccccn2)CC1=O,9.7,51.9,33.2,,,,Vd [3]: 1.64 L/kg
CC(C)C[C@H](NC(=O)OCc1ccccc1)C(=O)N[C@@H]1CCCN(C(=O)[C@H](CC(C)C)NC(=O)OCc2ccccc2)CC1=O,,,,97,15,,Ki (Procathepsin L): 290 nM
CC(C)C[C@H](NC(=O)c1cc2cc(OCCN3CCOCC3)ccc2o1)C(=O)NC1CCCN(C(=O)Cc2cccc(-c3ccccn3)c2)CC1O (stereo partly drawn),,,,,54,,
CC(C)C[C@H](NC(=O)c1cc2ccccc2o1)C(=O)NC1CCCN(S(=O)(=O)c2ccccn2)CC1O (stereo partly drawn),,,,,> 1000,,
CC(C)C[C@H](NC(=O)c1cc2ccccc2o1)C(=O)N[C@@H](C)C(=O)CN(C)S(=O)(=O)c1ccccn1,2.5,44.6,21.5,,670,,Vd [3]: 1.15 L/kg
CC(C)C[C@H](NC(=O)c1cc2ccccc2o1)C(=O)N[C@@H](C)C(=O)CNS(=O)(=O)c1ccccn1,3.2,32.5,33.2,20,7.5,59,Vd [6]: 0.71 L/kg
CC(C)C[C@H](NC(=O)OCc1ccccc1)C(=O)N1CCCC(NC(=O)[C@@H](CC(C)C)NC(=O)OCc2ccccc2)C(=O)C1 (stereo partly drawn),,,,,30,,
CC(C)C[C@H](NC(=O)OCc1ccccc1)C(=O)NCC(=O)CNC(=O)[C@H](CC(C)C)NC(=O)OCc1ccccc1,,,,890,,,
CC(C)C[C@H](NC(=O)c1cc2ccccc2o1)C(=O)N[C@H]1CCCN(S(=O)(=O)c2ccccn2)CC1=O,42.1,49.2,29.8,,,500,Vd [6]: 1.86 L/kg; Ki (Procathepsin L): 2.2 nM; Ki (Cathepsin K [8]): 60 nM

# The next lines start with results.
bioavailability [1] [%],clearance [2] [mL/min/kg],half-life [4] [min],Ki (Cathepsin S) [nM],Ki (Cathepsin K [5]) [nM],Ki (Cathepsin B) [nM],Compound,also measured
,,,,4.7,,CC(C)C[C@H](NC(=O)c1cc2cc(OCCN3CCOCC3)ccc2o1)C(=O)N[C@@H]1CCCN(C(=O)Cc2cccc(-c3ccccn3)c2)CC1=O,
,,,,2.3,> 1000,CC(C)C[C@H](NC(=O)OCc1ccccc1)C(=O)N1CC(=O)C(NC(=O)[C@@H](CC(C)C)NC(=O)OCc2ccccc2)C1 (stereo partly drawn),
,,,26,2,,CC(C)C[C@H](NC(=O)OCc1ccccc1)C(=O)NC1CCCN(C(=O)[C@H](CC(C)C)NC(=O)OCc2ccccc2)CC1=O (stereo partly drawn),Ki (Procathepsin L): 47 nM
,,,,2.6,440,CC(C)C[C@H](NC(=O)OCc1ccccc1)C(=O)N1CCC(NC(=O)[C@@H](CC(C)C)NC(=O)OCc2ccccc2)C(=O)C1 (stereo partly drawn),
2.1,39.7,338,14,0.0048,100,CC(C)C[C@H](NC(=O)c1cc2cc(OCCN3CCOCC3)ccc2o1)C(=O)N[C@H]1CCCN(C(=O)Cc2cccc(-c3ccccn3)c2)CC1=O,Vd [6]: 1.29 L/kg; Ki (Procathepsin L): 0.49 nM; IC50 (Cathepsin K [7]): 30 nM; Ki (Cathepsin K [8]): 4.8 nM
3.3,33.1,27,,1.6,,CC(C)C[C@H](NC(=O)c1cc2ccccc2o1)C(=O)NCC(=O)CNS(=O)(=O)c1ccccn1,Vd [3]: 0.65 L/kg
